The subject of assay [1] is Olaparib-resistant PEO1. Kind of assay: Inhibition of EHMT1/2 in human Olaparib-resistant PEO1 cells assessed as increase in Cyclin B1 protein level at 3 uM for 72 hrs by immunoblot analysis. It is filed as functional, cell-based. In a few lines: (§1)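 PEO1-OR cells were treated with olaparib and/or UNC0642 as for the cell-cycle experiment. Total RIPA lysates were immunoblotted for cell-cycle proteins, and band intensity was normalized to actin, relative to the non-pretreated control.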

Assay [2] relates to Olaparib-resistant PEO1. Description: Induction of cell cycle arrest in human Olaparib-resistant PEO1 cells assessed as accumulation of cells in S phase pretreated for 72 hrs by UNC0642 follwed by compound addition at 3 uM incubated for 72 hrs in presence of UNC0642 by propidium iodide staining based flow cytometry analysis (reference value: 21.9%). The class given is functional. For orientation: A flow cytometer gives signals particle by particle.

In assay [3] the test system is Olaparib-resistant PEO1. Description: Inhibition of colony formation in human Olaparib-resistant PEO1 cells incubated for 12 days by crystal violet staining based analysis. To be noted: Olaparib-resistant PEO1, 288 h. It is filed as functional, cell-based. In a few lines:
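PEO1 parental cells and PEO1-OR cells (selected by step-wise olaparib escalation) were seeded in 24-well plates with increasing olaparib for 12 days, with medium and drug changed every 3 days. Colonies were fixed and stained with 0.4% crystal violet, and the dissolved stain was measured at 570 nm. IC50 was taken from the dose-response curves.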

For assay [4], the system named is Olaparib-resistant PEO1. Kind of assay: Inhibition of EHMT1/2 in human Olaparib-resistant PEO1 cells assessed as increase in Cyclin A protein level at 3 uM for 72 hrs by immunoblot analysis. It is filed as functional, cell-based. Summed up: as §1
(A western blot detects proteins with antibodies after separation by electrophoresis.)

The subject of assay [5] is Olaparib-resistant PEO1. Description: Inhibition of colony formation in EHMT1/2 double knockdown human Olaparib-resistant PEO1 cells by colony formation assay. The class given is functional, cell-based. In a few lines: (§2)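 PEO1-OR cells carrying scrambled shRNA or combined shEHMT1/shEHMT2 (puromycin-selected) were seeded in 24-well plates with increasing olaparib. Medium and drug were renewed every 3 days for 12 days or until control confluence. Cells were fixed in methanol/acetic acid and stained with 0.4% crystal violet, and dissolved dye was read at 570 nm (three wells).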

Assay [6] relates to Olaparib-resistant PEO1. Description: Induction of cell cycle arrest in human Olaparib-resistant PEO1 cells assessed as accumulation of cells in G1 phase pretreated for 72 hrs by UNC0642 follwed by compound addition at 3 uM incubated for 72 hrs in presence of UNC0642 by propidium iodide staining based flow cytometry analysis (reference value: 52.9%). The class given is functional.

Assay [7] concerns Olaparib-resistant PEO1. Description: Inhibition of EHMT1/2 in human Olaparib-resistant PEO1 cells assessed as Cyclin A protein level in presence of UNC0642 at 3 uM for 72 hrs by immunoblot analysis. It is filed as functional, cell-based. In a few lines: as §1
For assay [8], the system named is Olaparib-resistant PEO1. Kind of assay: Inhibition of colony formation in human in EHMT1/2 double knockdown human Olaparib-resistant PEO1 cells at 120 nM by colony formation assay. It is filed as functional, cell-based. In a few lines: as §2
Assay [9] relates to Ovarian carcinoma cell. Description: Antitumor activity against patient derived primary High-grade serous ovarian cancer cell ascite cells xenografted in NSG mouse assessed as upregulation of EHMT1 protein level in tumor administrated once daily for 21 days by immunoblot analysis. It is filed as functional, cell-based. To be noted: Homo sapiens, time 21.0 day.

The source made the active and inactive calls. No cut-off for these calls is given here.

As usually defined, the IC50 is the midpoint of a concentration-inhibition curve. For `O=C(c1cc(Cc2n[nH]c(=O)c3ccccc23)ccc1F)N1CCN(C(=O)C2CC2)CC1` [OLAPARIB], the outcome in assay [1], in [4], in assay [7] and in assay [9] was Active. In addition, the values for the Activity in assay [2] and in assay [6] were 26.1% and 46.6%, respectively. The figures for the IC50 in [3] and in assay [5] were 1220 nM and 507 nM, respectively. For the same molecule, in assay [8], the inhibition entry was “Active”.

The values are drawn from ChEMBL document CHEMBL5712910, “Histone methyltransferases EHMT1 and EHMT2 (GLP/G9A) maintain PARP inhibitor resistance in high-grade serous ovarian carcinoma” (Clin Epigenetics, 2019).
